Tests used:
OVCAR-3 = assay: NCI 60-cell line screen; type: cell-based, human
LOX IMVI = assay: NCI 60-cell line screen; type: cell-based, human
CAKI-1 = assay: NCI 60-cell line screen; type: cell-based, human
SK-OV-3 = assay: NCI 60-cell line screen; type: cell-based, human
In short: (§1)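 Test compounds were submitted to the National Cancer Institute and run under NCI's standard 60-cell-line protocols. Read-outs were taken from percent-growth versus log-concentration curves.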

MOLT-4 = assay: NCI 60-cell line screen; type: cell-based, human
SK-MEL-28 = assay: NCI 60-cell line screen; type: cell-based, human
In short: as §1

NCI-H226 = assay: NCI 60-cell line screen; type: cell-based, human
SW-620 = assay: NCI 60-cell line screen; type: cell-based, human
In short: as §1

OVCAR-8 = assay: NCI 60-cell line screen; type: cell-based, human
In short: as §1

MDA-MB-468 = assay: NCI 60-cell line screen; type: cell-based, human
KM12 = assay: NCI 60-cell line screen; type: cell-based, human
HL-60(TB) = conditions: leukemia
EKVX = assay: NCI 60-cell line screen; type: cell-based, human
HT29 = assay: NCI 60-cell line screen; type: cell-based, human
Staphylococcus aureus = assay: Disc diffusion antimicrobial test; type: cell-based; conditions: Staphylococcus aureus, 24 h, read-out: zone of inhibition (diameter of inhibition)
In short: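 Disc diffusion on nutrient agar, test compound at 100 μg/mL with DMSO as solvent. Plates incubated at 37 °C for 24 h after inoculation, then zone of inhibition measured and compared with standards. Controls were DMSO, amoxicillin, ciprofloxacin and tetracycline.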

A498 = assay: NCI 60-cell line screen; type: cell-based, human
TK-10 = assay: NCI 60-cell line screen; type: cell-based, human
In short: as §1

ACHN = assay: NCI 60-cell line screen; type: cell-based, human
SF-268 = assay: NCI 60-cell line screen; type: cell-based, human
In short: as §1

MCF-7 = assay: NCI 60-cell line screen; type: cell-based, human
HS 578T = assay: NCI 60-cell line screen; type: cell-based, human
COLO 205 = assay: NCI 60-cell line screen; type: cell-based, human
M14 = assay: NCI 60-cell line screen; type: cell-based, human
A549 cancer cell line = assay: MTT assay; type: cell-based; conditions: Homo sapiens, A549, 72 h
In short: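 A549 in DMEM and MCF-7 in RPMI, each with 10% heat-inactivated FBS, 1% penicillin/streptomycin and 2 mmol/L glutamine at 37 °C, 5% CO2. Seeded at 2000 (A549) or 10,000 (MCF-7) cells/well and attached 24 h. Then 72 h with test compound at varying concentrations. MTT (5 mg/mL stock) added for 4 h at 37 °C, formazan dissolved in DMSO, absorbance read at 450/540 nm. Triplicates in three separate experiments.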

HCC-2998 = assay: NCI 60-cell line screen; type: cell-based, human

`O=C(CNc1ccc([N+](=O)[O-])cc1)Nc1nc2ccccc2s1` [OMS5, N-(1,3-benzothiazol-2-yl)-2-(4-nitroanilino)acetamide] showed a GI50 (OVCAR-3; Homo sapiens, OVCAR-3) of 1900 nM, an IC50 (OVCAR-3; Homo sapiens, OVCAR-3) of 4000 nM and a CC50 (OVCAR-3; Homo sapiens, OVCAR-3, read-out: LC50) greater than 100000 nM. It also gave a TGI (OVCAR-3; OVCAR-3, ovarian cancer) of 9100 nM, a GI50 (LOX IMVI; Homo sapiens) of 600 nM and an IC50 (LOX IMVI; Homo sapiens) of 1000 nM. It also gave a CC50 (LOX IMVI; Homo sapiens, read-out: LC50) of 8700 nM, a TGI (LOX IMVI; melanoma) of 2600 nM and a TGI (CAKI-1; CAKI-1, renal cancer) of 9500 nM. The GI50 (CAKI-1; Homo sapiens, CAKI-1) was 400 nM, the IC50 (CAKI-1; Homo sapiens, CAKI-1) was 900 nM and the CC50 (CAKI-1; Homo sapiens, CAKI-1, read-out: LC50) was 32400 nM. The GI50 (SK-OV-3; Homo sapiens, SK-OV-3) was 1300 nM, the IC50 (SK-OV-3; Homo sapiens, SK-OV-3) was 5200 nM and the CC50 (SK-OV-3; Homo sapiens, SK-OV-3, read-out: LC50) was greater than 100000 nM. For the same molecule, the TGI (SK-OV-3; SK-OV-3, ovarian cancer) was 6800 nM, the GI50 (MOLT-4; Homo sapiens, MOLT-4) was 400 nM and the IC50 (MOLT-4; Homo sapiens, MOLT-4) was 600 nM. The CC50 (MOLT-4; Homo sapiens, MOLT-4, read-out: LC50) was greater than 100000 nM, the TGI (MOLT-4; MOLT-4, leukemia) was 12000 nM and the GI50 (SK-MEL-28; Homo sapiens, SK-MEL-28) was 1600 nM. For the same molecule, the IC50 (SK-MEL-28; Homo sapiens, SK-MEL-28) was 3000 nM, the CC50 (SK-MEL-28; Homo sapiens, SK-MEL-28, read-out: LC50) was 6900 nM and the TGI (SK-MEL-28; SK-MEL-28, melanoma) was 3300 nM. It also gave a GI50 (NCI-H226; Homo sapiens, NCI-H226) of 600 nM, an IC50 (NCI-H226; Homo sapiens, NCI-H226) of 3000 nM and a CC50 (NCI-H226; Homo sapiens, NCI-H226, read-out: LC50) greater than 100000 nM. For the same molecule, the TGI (NCI-H226; NCI-H226, non-small cell lung cancer) was 4900 nM, the GI50 (SW-620; Homo sapiens, SW-620) was 500 nM and the IC50 (SW-620; Homo sapiens, SW-620) was 700 nM. It also gave a CC50 (SW-620; Homo sapiens, SW-620, read-out: LC50) of 43700 nM, a TGI (SW-620; SW-620, colon cancer) of 7200 nM and a GI50 (OVCAR-8; Homo sapiens, OVCAR-8) of 600 nM. The IC50 (OVCAR-8; Homo sapiens, OVCAR-8) was 900 nM, the CC50 (OVCAR-8; Homo sapiens, OVCAR-8, read-out: LC50) was greater than 100000 nM and the TGI (OVCAR-8; OVCAR-8, ovarian cancer) was 22000 nM. For the same molecule, the GI50 (MDA-MB-468; Homo sapiens, MDA-MB-468) was 400 nM, the IC50 (MDA-MB-468; Homo sapiens, MDA-MB-468) was 1800 nM and the CC50 (MDA-MB-468; Homo sapiens, MDA-MB-468, read-out: LC50) was 5300 nM. It also gave a TGI (MDA-MB-468; MDA-MB-468, breast cancer) of 1800 nM, a GI50 (KM12; Homo sapiens, KM12) of 1200 nM and an IC50 (KM12; Homo sapiens, KM12) of 2500 nM. The CC50 (KM12; Homo sapiens, KM12, read-out: LC50) was 52500 nM, the TGI (KM12; KM12, colon cancer) was 12000 nM and the TGI (HL-60(TB)) was 14000 nM. It also gave a GI50 (EKVX; Homo sapiens) of 1100 nM, an IC50 (EKVX; Homo sapiens) of 2500 nM and a CC50 (EKVX; Homo sapiens, read-out: LC50) of 26900 nM. It also gave a TGI (EKVX; non-small cell lung cancer) of 4200 nM, a TGI (HT29; HT29, colon cancer) of 2100 nM and a GI50 (HT29; Homo sapiens, HT-29) of 500 nM. It also gave an IC50 (HT29; Homo sapiens, HT-29) of 700 nM, a CC50 (HT29; Homo sapiens, HT-29, read-out: LC50) of 8100 nM and a zone of inhibition at 100 µg/mL (Staphylococcus aureus) of 0 mm. It also gave a TGI (A498; A498, renal cancer) of 6500 nM, a GI50 (A498; Homo sapiens, A498) of 1400 nM and an IC50 (A498; Homo sapiens, A498) of 7200 nM. For the same molecule, the CC50 (A498; Homo sapiens, A498, read-out: LC50) was 28800 nM, the GI50 (TK-10; Homo sapiens, TK-10) was 1500 nM and the IC50 (TK-10; Homo sapiens, TK-10) was 10000 nM. For the same molecule, the CC50 (TK-10; Homo sapiens, TK-10, read-out: LC50) was greater than 100000 nM, the TGI (TK-10; TK-10, renal cancer) was 15000 nM and the GI50 (ACHN; Homo sapiens) was 400 nM. The IC50 (ACHN; Homo sapiens) was 800 nM, the CC50 (ACHN; Homo sapiens, read-out: LC50) was 33100 nM and the TGI (ACHN; renal cancer) was 8500 nM. It also gave a GI50 (SF-268; Homo sapiens, SF-268) of 1300 nM, an IC50 (SF-268; Homo sapiens, SF-268) of 3500 nM and a CC50 (SF-268; Homo sapiens, SF-268, read-out: LC50) of 51300 nM. For the same molecule, the TGI (SF-268; SF-268, CNS cancer) was 6600 nM, the GI50 (MCF-7; Homo sapiens, MCF7) was 400 nM and the IC50 (MCF-7; Homo sapiens, MCF7) was 500 nM. It also gave a CC50 (MCF-7; Homo sapiens, MCF7, read-out: LC50) of 74100 nM, a TGI (MCF-7; MCF-7, breast cancer) of 10000 nM and a TGI (HS 578T; HS 578T, breast cancer) of 5600 nM. The GI50 (HS 578T; Homo sapiens, Hs-578T) was 1600 nM, the IC50 (HS 578T; Homo sapiens, Hs-578T) was 5900 nM and the CC50 (HS 578T; Homo sapiens, Hs-578T, read-out: LC50) was 93300 nM. It also gave a TGI (COLO 205; COLO 205, colon cancer) of 1500 nM, a GI50 (COLO 205; Homo sapiens, COLO 205) of 400 nM and an IC50 (COLO 205; Homo sapiens, COLO 205) of 700 nM. The CC50 (COLO 205; Homo sapiens, COLO 205, read-out: LC50) was 4700 nM, the GI50 (M14; Homo sapiens, M14) was 900 nM and the IC50 (M14; Homo sapiens, M14) was 1400 nM. For the same molecule, the CC50 (M14; Homo sapiens, M14, read-out: LC50) was 6500 nM, the TGI (M14; M14, melanoma) was 2500 nM and the IC50 (A549 cancer cell line) was 61000 nM. The inhibition at 100 µM (A549 cancer cell line; read-out: experimental % of inhibition on A549 cancer cell line) was 64.2%, the TGI (HCC-2998; HCC-2998, colon cancer) was 2200 nM and the GI50 (HCC-2998; Homo sapiens, HCC 2998) was 900 nM. The IC50 (HCC-2998; Homo sapiens, HCC 2998) was 1600 nM and the CC50 (HCC-2998; Homo sapiens, HCC 2998, read-out: LC50) was 5300 nM.

Source: paper PMC10975593 (ACS Omega, 2024)
